In ChEMBL document CHEMBL3763097, “Synthesis and biological evaluation of 5,10-dihydro-11H-dibenzo[b,e][1,4]diazepin-11-one structural derivatives as anti-cancer and apoptosis inducing agents” (Eur J Med Chem, 2016):

Tests used:
MDA-MB-231 [1] = experiment: Cell cycle arrest in human MDA-MB-231 cells assessed as accumulation at G2/M phase at 2 uM after 24 to 48 hrs by propidium iodide staining based flow cytometry (reference value: 20.2%); type: functional
Procedure, shortened: (§1)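 Cells were seeded at 1×10^6 per well and treated 24 h later with 0.5, 1 or 2 µM compound; DMSO-treated cells served as control. Methods give harvest at 48 h (floating plus trypsinised cells); the figure legend says 24 h. Cells were fixed in 70% ethanol for 30 min at 4 °C and stained with PI, Triton X-100 and RNase A for 15 min in the dark. 10000 events were counted by flow cytometry.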

A549 [2] = experiment: Disruption of mitochondrial membrane potential in human A549 cells at 0.5 to 2 uM after 48 hrs by Rhodamine-123 staining based spectrofluorometry; type: functional
Procedure, shortened: (§2)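 Cells were seeded at 5×10^5 cells/mL overnight and treated with 0.5, 1 and 2 µM compound; the methods say 24 h and the results text says 48 h. Trypsinised cells were washed and stained with rhodamine-123 (2 µM in PBS) for 30 min at room temperature in the dark, washed and read by spectrofluorometer. Data are mean ± SD of three independent experiments.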

A549 [3] = experiment: Disruption of mitochondrial membrane potential in human A549 cells after 48 hrs by Rhodamine-123 staining based spectrofluorometry; type: functional, cell-based; procedure, shortened: as §2
MDA-MB-231 [4] = experiment: Disruption of mitochondrial membrane potential in human MDA-MB-231 cells after 48 hrs by Rhodamine-123 staining based spectrofluorometry; type: functional, cell-based; procedure, shortened: as §2
MDA-MB-231 [5] = experiment: Induction of reactive oxygen species generation in human MDA-MB-231 cells at 0.5 to 2 uM after 48 hrs by carboxy-DCFDA staining based spectrofluorometry relative to control; type: functional
A549 [6] = experiment: Induction of apoptosis in human A549 cells assessed as early apoptotic cells at 0.5 uM after 24 hrs by Annexin V-FITC/PI dual staining based flow cytometry (reference value: 5.3%); type: functional
A549 [7] = experiment: Induction of apoptosis in human A549 cells assessed as necrotic cells at 0.5 uM after 24 hrs by Annexin V-FITC/PI dual staining based flow cytometry (reference value: 5.2%); type: functional
A549 [8] = experiment: Induction of apoptosis in human A549 cells assessed as early apoptotic cells at 1 uM after 24 hrs by Annexin V-FITC/PI dual staining based flow cytometry (reference value: 5.3%); type: functional
MDA-MB-231 [9] = experiment: Induction of apoptosis in human MDA-MB-231 cells assessed as early apoptotic cells at 1 uM after 24 hrs by Annexin V-FITC/PI dual staining based flow cytometry (reference value: 0.3%); type: functional
A549 [10] = experiment: Induction of apoptosis in human A549 cells after 24 hrs by Annexin V-FITC/PI dual staining based flow cytometry; type: functional, cell-based
MDA-MB-231 [11] = experiment: Cell cycle arrest in human MDA-MB-231 cells assessed as accumulation at G2/M phase after 24 to 48 hrs by propidium iodide staining based flow cytometry; type: functional; procedure, shortened: as §1
A549 [12] = experiment: Cytotoxicity against human A549 cells assessed as growth inhibition after 72 hrs by MTT assay; type: functional, cell-based; details: A549, 72 h
Procedure, shortened: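 Cells in RPMI 1640 (PC-3, A549, MDA-MB-231) or DMEM (U87MG, MCF-7) with 10% FBS, passages 4-10, were seeded at 3000-5000 per well and left 24 h. Compounds in DMSO/medium were added for 72 h; DMSO served as control. MTT (5 mg/mL) was added for 4 h and formazan dissolved in DMSO. Absorbance was read at 570 nm minus 630 nm. % inhibition was taken versus DMSO, with IC50 by probit; mean ± SD of three experiments in triplicate.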

MDA-MB-231 [13] = experiment: Cytotoxicity against human MDA-MB-231 cells assessed as inhibition of colony formation after 24 hrs by methylene blue staining-based assay; type: functional, cell-based
Procedure, shortened: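 Clonogenic assay. Cells were plated at 500 per well and allowed to adhere 24 h. Compound was added at 0.1, 1 and 10 µM for 24 h, then medium was replaced and cells grown a further 14 days. Colonies were fixed with 4% paraformaldehyde, stained with 0.5% methylene blue in PBS for 30 min, rinsed and photographed.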

A549 [14] = experiment: Antimigratory activity in human A549 cells at 0.5 to 2 uM measured after 24 to 48 hrs by wound healing assay; type: functional, cell-based
Procedure, shortened: (§3)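 Wound-healing assay. Cells were seeded at 5×10^5 per well and grown 24 h to a confluent monolayer, then scratched once across the middle with a sterile pipette tip and washed twice with PBS. Compound was added at 0.5, 1 and 2 µM. Wound closure was photographed by phase-contrast microscopy at 0, 24 and 48 h in three or more random fields.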

MDA-MB-231 [15] = experiment: Antimigratory activity in human MDA-MB-231 cells at 0.5 to 2 uM measured after 24 to 48 hrs by wound healing assay; type: functional, cell-based; procedure, shortened: as §3
A549 [16] = experiment: Cell cycle arrest in human A549 cells assessed as accumulation at S phase at 0.5 uM after 24 to 48 hrs by propidium iodide staining based flow cytometry (reference value: 18.3%); type: functional; procedure, shortened: as §1
A549 [17] = experiment: Cell cycle arrest in human A549 cells assessed as accumulation at G2/M phase at 0.5 uM after 24 to 48 hrs by propidium iodide staining based flow cytometry (reference value: 22.3 to 31%); type: functional; procedure, shortened: as §1
A549 [18] = experiment: Cell cycle arrest in human A549 cells assessed as accumulation at G0/G1 phase at 1 uM after 24 to 48 hrs by propidium iodide staining based flow cytometry (reference value: 49.1%); type: functional; procedure, shortened: as §1
A549 [19] = experiment: Cell cycle arrest in human A549 cells assessed as accumulation at G2/M phase at 1 uM after 24 to 48 hrs by propidium iodide staining based flow cytometry (reference value: 22.3 to 31%); type: functional; procedure, shortened: as §1
A549 [20] = experiment: Cell cycle arrest in human A549 cells assessed as accumulation at G2/M phase at 2 uM after 24 to 48 hrs by propidium iodide staining based flow cytometry (reference value: 22.3 to 31%); type: functional; procedure, shortened: as §1
MDA-MB-231 [21] = experiment: Cell cycle arrest in human MDA-MB-231 cells assessed as accumulation at G0/G1 phase at 0.5 uM after 24 to 48 hrs by propidium iodide staining based flow cytometry (reference value: 74.4%); type: functional; procedure, shortened: as §1
MDA-MB-231 [22] = experiment: Cell cycle arrest in human MDA-MB-231 cells assessed as accumulation at G2/M phase at 0.5 uM after 24 to 48 hrs by propidium iodide staining based flow cytometry (reference value: 20.2%); type: functional; procedure, shortened: as §1
MDA-MB-231 [23] = experiment: Cell cycle arrest in human MDA-MB-231 cells assessed as accumulation at G0/G1 phase at 1 uM after 24 to 48 hrs by propidium iodide staining based flow cytometry (reference value: 74.4%); type: functional; procedure, shortened: as §1
MDA-MB-231 [24] = experiment: Cell cycle arrest in human MDA-MB-231 cells assessed as accumulation at G2/M phase at 1 uM after 24 to 48 hrs by propidium iodide staining based flow cytometry (reference value: 20.2%); type: functional; procedure, shortened: as §1
MDA-MB-231 [25] = experiment: Cell cycle arrest in human MDA-MB-231 cells assessed as accumulation at G0/G1 phase at 2 uM after 24 to 48 hrs by propidium iodide staining based flow cytometry (reference value: 74.4%); type: functional; procedure, shortened: as §1
A549 (human) = experiment: Induction of apoptosis in human A549 cells assessed as late apoptotic cells at 2 uM after 24 hrs by Annexin V-FITC/PI dual staining based flow cytometry (reference value: 6.2%)

Structure (SMILES): O=C1c2ccccc2Nc2ccccc2N1Cc1cn(Cc2ccccc2)nn1
- Activity (MDA-MB-231 [1]): 63.4%
- Activity (A549 [2]): 15%
- Activity (A549 [3]): Dose-dependent effect
- Activity (MDA-MB-231 [4]): Dose-dependent effect
- fold change (FC) (MDA-MB-231 [5]): 2.09
- Activity (A549 [6]): 9.4%
- Activity (A549 [7]): 2.5%
- Activity (A549 [8]): 14.5%
- Activity (MDA-MB-231 [9]): 14.2%
- Activity (A549 [10]): Dose-dependent effect
- Activity (MDA-MB-231 [11]): Dose-dependent effect
- IC50 (A549 [12]): 710 nM
- inhibition (MDA-MB-231 [13]): Dose-dependent effect
- inhibition (A549 [14]): Dose-dependent effect
- inhibition (MDA-MB-231 [15]): Dose-dependent effect
- Activity (A549 [16]): 19.5%
- Activity (A549 [17]): 36.6%
- Activity (A549 [18]): 39.8%
- Activity (A549 [19]): 43.6%
- Activity (A549 [20]): 51.3%
- Activity (MDA-MB-231 [21]): 73.6%
- Activity (MDA-MB-231 [22]): 22.3%
- Activity (MDA-MB-231 [23]): 60.1%
- Activity (MDA-MB-231 [24]): 33.6%
- Activity (MDA-MB-231 [25]): 33.3%
- Activity (A549 (human)): 15.6%
